Test results taken from the RNAGym collection of RNA variant scans (doi:10.1126/science.aae0568).
This sample holds only a part of the variants without activity.

B1: tRNA (parent)
chain: GUUCCGUUGGCGUAAUGGUAACGCGUCUCCCUCCUAAGGAGAAGACUGCGGGUUCGAGUCCCGUACGGAACG

Variants of: B1
Experiment: yeast fitness relative to wild type (ratio to wild type); higher = fitter; tRNA-Arg(CCU), competitive growth, 37 C, YPD
Procedure, shortened: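 Changes in genotype frequencies gave Darwinian fitness relative to wild type. Frequencies were read by 100-nucleotide paired-end sequencing of gene amplicons before and after pooled Saccharomyces cerevisiae strains, carrying tRNA-Arg(CCU) gene variants at the native locus, were competed in YPD at 37°C for 24 hours in six replicates. A genotype was kept only with ≥ 100 starting reads, and estimates < 0.5 were set to 0.5.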

Point of comparison: G10A G51A, yeast fitness 0.691. Against it:
- G10C A15C A21C — lower, ≤ 0.5
- G10C A43C U53A — lower, ≤ 0.5
- G10C C24U C29G — lower, 0.638
- G10A C61G C66U A69U — lower, ≤ 0.5
- G10C C30A — higher, 0.815
- G10C C30G — lower, 0.507
- G10C C30U — higher, 0.733
- G10A U26A C49U C66U — lower, ≤ 0.5
- G10C A14U C62U G67U — lower, ≤ 0.5
- G10A G68A — higher, 0.753
- G10A G68U — higher, 0.75
- G10C A69U — lower, 0.661
- G10C A37U G58A — lower, 0.608
- G10A U16A A65C — lower, ≤ 0.5
- G10C A21G C30A G38C C46U — lower, 0.681
- G10A G63A — higher, 0.698
- G10A C66G — lower, 0.592
- G10A C66A — lower, 0.545
- G10C A43U G48A G51A — lower, ≤ 0.5
- G10A G17A C31G — lower, ≤ 0.5
- G10A U19C A36G G48A C49G — lower, ≤ 0.5
- G10A U13A C24A U54A — lower, ≤ 0.5
- G10C C24G C46U — higher, 0.702
- G10A G25A A40C C55G C61A — lower, ≤ 0.5
- G10A U19A G44C C49U G67C — lower, ≤ 0.5
- G10C A36U C66U A70C — lower, ≤ 0.5
- G10A U47C — lower, 0.589
- G10A U47A — higher, 0.815
- G10C C11G A21U A45C G52C A57G — lower, ≤ 0.5
- G10A G12A — higher, 0.805
- G10A U13C A40C — lower, ≤ 0.5
- G10C A15G U35A G44A A69U — lower, ≤ 0.5
- G10A G38C A57G — lower, ≤ 0.5
- G10C A20G C66U — lower, ≤ 0.5
- G10A G17C C30G C33G C61A A69U A70G — lower, ≤ 0.5
- G10A G44A U54C C61U A69C — lower, 0.638
- G10C A15G C31A C33U A40C G44C G48U C49G — lower, ≤ 0.5
- G10C A15C A21C A69U — lower, ≤ 0.5
- G10A G18A C46A — lower, 0.539
- G10C A14U U19A C22U G68A — lower, ≤ 0.5
- G10A U16A G17A U32A A42U G48C — lower, ≤ 0.5
- G10A G23C C29U A36C A57U G63A — lower, ≤ 0.5
- G10A C62G — lower, 0.64
- G10A U64C A69U — lower, 0.542
- G10A U13A C24U — lower, 0.599
- G10A G48C G67C — lower, 0.56
- G10C A14G C62U — lower, ≤ 0.5
- G10A G51A C55G G67U G68C — lower, ≤ 0.5
- G10C C29U C31U A45C — lower, 0.623
- G10A G17A U59G C62U — lower, ≤ 0.5
- G10C C27U A65C — lower, 0.552
- G10C A14U C31G — lower, ≤ 0.5
- G10C C24A C30G A40G U47G C55U — lower, ≤ 0.5
- G10C A21U — lower, 0.675
- G10A U54A C55G — lower, ≤ 0.5
- G10A U19A A40C — lower, ≤ 0.5
- G10A U13G A36G — lower, 0.52
- G10A G17A U28C C30G A45C C49U — lower, ≤ 0.5
- G10C A21U C22G G67C — higher, 0.765
- G10C A20U G41U A57U — lower, ≤ 0.5
- G10A G25A — higher, 0.862
- G10A U35C A45G C49G G56A A65C — lower, ≤ 0.5
- G10A U35A G52C C66U — lower, ≤ 0.5
- G10A U13A C24U A70C — lower, ≤ 0.5
- G10A U54A — higher, 0.698
- G10A U54C — lower, 0.643
- G10C A14U C62U A69C — lower, ≤ 0.5
- G10C C29A G68C — lower, ≤ 0.5
- G10C A15C A43C — lower, ≤ 0.5
- G10C A15U A37U A45C G52C — lower, 0.606
- G10A G17C C30G C33G G48A C61A A69U — lower, ≤ 0.5
- G10C C22U G52A — lower, ≤ 0.5
- G10C C11G A45U — lower, ≤ 0.5
- G10C A21G C30A G38C C46U A70C — higher, 0.869
- G10A U13A C24U A65C — lower, ≤ 0.5
- G10A G17C U28C C30G C33G C61A A69U — lower, ≤ 0.5
- G10C A37G G52A C55G G58A — lower, ≤ 0.5
- G10C A14U U19A C22U U47C — lower, ≤ 0.5
- G10C A40G C62G — lower, ≤ 0.5
- G10C A14U G67A — lower, ≤ 0.5
- G10A U16A C31A G51A A70U — lower, ≤ 0.5
- G10A G39U A57C A70U — lower, ≤ 0.5
- G10C C29U C31U U54G A65U G67A — lower, ≤ 0.5
- G10C C11U C49A A65C — lower, ≤ 0.5
- G10C A20C — lower, 0.631
- G10C C22G C29A G41A C46U A65C — lower, ≤ 0.5
- G10C A14G A36U — lower, ≤ 0.5
- G10C A37U A45G C66U — lower, ≤ 0.5
- G10C A45U U53G — lower, ≤ 0.5
- G10C C22U C24A U28C A45G — lower, ≤ 0.5
- G10C A15U C27A C49G U64A — lower, ≤ 0.5
- G10A G18C C24U C30G C62U — lower, ≤ 0.5
- G10C C29A C46U C60G — lower, ≤ 0.5
- G10C C30G U59G C66A — lower, ≤ 0.5
- G10A U16A A57U — lower, 0.558
- G10C A14U G25A C27U U53C A70G — lower, 0.536
- G10C A14U U19A C22U — lower, 0.505
- G10A G41C C61G — lower, ≤ 0.5
- G10C C24U C29A A42G A45U C46G U47A G50A U64G — lower, ≤ 0.5
- G10A G41C — higher, 0.717
- G10A G41A — lower, 0.661
- G10A G52A A69U — lower, ≤ 0.5
- G10C C29U — lower, 0.589
- G10C A14U C29G — lower, 0.584
- G10A G18A C33U A37C A40U — lower, ≤ 0.5
- G10A G38C — lower, 0.549
- G10C C29U A43G U53G G63A — lower, 0.527
- G10A G18A C62U — lower, ≤ 0.5
- G10C C29U C46A A69U — lower, 0.59
- G10C C24G A70U — lower, ≤ 0.5
- G10C C11G C24G G67A — lower, ≤ 0.5
- G10A U16A G68A — lower, 0.567
- G10A U13G C27U C46G — lower, ≤ 0.5
- G10C C11G C24G — lower, 0.577
- G10C A14U U28A A57C — lower, ≤ 0.5
- G10A G25A G41C A57G — lower, ≤ 0.5
- G10C A45C — lower, 0.626
- G10C A14U C22U C24G U35C G56C U64A — lower, ≤ 0.5
- G10C C22U C60U C61A G63C A65U — lower, ≤ 0.5
- G10C C22U A65C — lower, ≤ 0.5
- G10C A14U G25A C27U U53C C61U A70G — lower, ≤ 0.5
- G10C A21C U26G C34U A40G G51A — lower, 0.598
- G10C C24A C46U — lower, ≤ 0.5
- G10C A36C C55U — lower, ≤ 0.5
- G10C C30G C34G A57G C66U — lower, 0.523
- G10C C29G G39A — lower, ≤ 0.5
- G10A U47A A65C — lower, ≤ 0.5
- G10A G17C C22U C30G C33G C61A A69U — lower, ≤ 0.5
- G10C A14C G52C — lower, ≤ 0.5
- G10C C27U A36C C61U — lower, 0.586
- G10A G12A C29G A65U — lower, ≤ 0.5
- G10C A14C C24U A70C — lower, ≤ 0.5
- G10C C22A C29G C49G — lower, ≤ 0.5
- G10A U13A A14C A43U C60G — lower, ≤ 0.5
- G10C C29A A40U C55G G67C — lower, ≤ 0.5
- G10A G23C C29U A36C C49G — lower, 0.53
- G10A G18A C27G A37G G38A C61U — lower, ≤ 0.5
- G10A G67A — higher, 0.75
- G10A G67C — higher, 0.819
- G10C C29G G39A U64A — lower, ≤ 0.5
- G10C A14C A40C C60A G63A — lower, ≤ 0.5
- G10A U26A G63A — lower, ≤ 0.5
- G10C A57U — lower, 0.548
- G10C A57G — lower, 0.604
- G10A U16C A36G G48C — lower, ≤ 0.5
- G10C A14C G18A — lower, ≤ 0.5
- G10C A15G C61A — lower, ≤ 0.5
- G10C C29U A69C — lower, ≤ 0.5
- G10A G23A A45G — lower, ≤ 0.5
- G10C C11A — lower, 0.6
- G10A U19A G41C C66U — lower, 0.617
- G10C A20C U28C A45G — lower, ≤ 0.5
- G10C A45C U59C — lower, ≤ 0.5
- G10C A20G U26C C46U — lower, ≤ 0.5
- G10A U16A U64A — lower, 0.544
- G10C C22U C33U U35C — lower, ≤ 0.5
- G10C C22U C49U A70G — lower, ≤ 0.5
- G10C A14C A15G U64G — lower, ≤ 0.5
- G10A G17A A37U — lower, ≤ 0.5
- G10A G25A C29G C31U — lower, ≤ 0.5
- G10C A20U C22A — lower, ≤ 0.5
- G10C A21G G23A — lower, ≤ 0.5
- G10C C24A G52A — lower, ≤ 0.5
- G10C A21G C22U C46U G56C — lower, 0.58
- G10C A20G C24U G38C — lower, 0.561
- G10A G12C A21U A42U — lower, ≤ 0.5
